Laboratory results reported in ChEMBL document CHEMBL1250501, “Anti-tubercular agents. Part 5: synthesis and biological evaluation of benzothiadiazine 1,1-dioxide based congeners” (Eur J Med Chem, 2010).
Values after ≈ are worked out from the molar mass of the structure shown. Active and inactive are the calls of the source. No cut-off for these calls is given here.

Tests used:
Pseudomonas aeruginosa [1] = test: Antibacterial activity against Pseudomonas aeruginosa at 100 units after 18 hrs by cup plate method; format: functional, organism-based
Aspergillus niger [2] = test: Antifungal activity against Aspergillus niger at 100 units after 48 hrs by cup plate method; format: functional
Staphylococcus aureus [3] = test: Antibacterial activity against Staphylococcus aureus at 100 units after 18 hrs by cup plate method; format: functional, organism-based
Escherichia coli [4] = test: Antibacterial activity against Escherichia coli at 100 units after 18 hrs by cup plate method; format: functional, organism-based
Aspergillus sp. [5] = test: Antifungal activity against Aspergillus sp. at 100 units after 48 hrs by cup plate method; format: functional
Klebsiella pneumoniae [6] = test: Antibacterial activity against Klebsiella pneumoniae at 100 units after 18 hrs by cup plate method; format: functional, organism-based
[7] = tested on: Staphylococcus epidermidis; test: Antibacterial activity against Staphylococcus epidermidis at 100 units after 18 hrs by cup plate method; format: functional, organism-based
Bacillus subtilis [8] = test: Antibacterial activity against Bacillus subtilis at 100 units after 18 hrs by cup plate method; format: functional, organism-based
Candida albicans [9] = test: Antifungal activity against Candida albicans MTCC 227 at 100 units after 48 hrs by cup plate method; format: functional
Staphylococcus aureus [10] = test: Antibacterial activity against Staphylococcus aureus at 75 ug/ml after 18 hrs by cup plate method; format: functional; conditions: read-out: DIZ
Procedure, shortened: (§1)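 Agar well diffusion on Mueller-Hinton agar. Inoculum was adjusted to a 0.5 McFarland standard (about […] × 10⁸ CFU/mL) and swabbed over the plate three times, rotating about 60° each time, then the rim was swabbed. Compounds in DMSO went into duplicate 6 mm wells. Plates were incubated at 37 °C for 18 h and inhibition zone diameter read to the nearest mm. DMSO negative control; streptomycin and ciprofloxacin positive controls.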

Escherichia coli [11] = test: Antibacterial activity against Escherichia coli at 10 ug/ml after 18 hrs by cup plate method; format: functional; conditions: read-out: DIZ; procedure, shortened: as §1
[12] = tested on: Mycobacterium tuberculosis; test: Antimycobacterial activity against Mycobacterium tuberculosis H37Rv after 3 to 4 weeks by broth microdilution assay; format: functional
Procedure, shortened: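 MIC by broth microdilution on compounds active in a single-concentration primary screen. Plates incubated 3–4 weeks at 37 °C in a CO₂ incubator. Wells read visually for absence of growth turbidity.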

Candida albicans [13] = test: Antifungal activity against Candida albicans MTCC 227 at 100 ug/ml after 48 hrs by cup plate method; format: functional; conditions: MTCC 227, 48 h, read-out: IZ
Procedure, shortened: (§2)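 Agar well (cup plate) diffusion on potato dextrose agar 39 g/L, with compounds dissolved in DMSO. Plates were incubated at 28 ± 2 °C for 48 h and inhibition zones measured to the nearest mm. Three replicates per treatment. Amphotericin B positive control; solvent control included.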

Pseudomonas aeruginosa [14] = test: Antibacterial activity against Pseudomonas aeruginosa at 50 ug/ml after 18 hrs by cup plate method; format: functional; conditions: read-out: DIZ; procedure, shortened: as §1
Bacillus subtilis [15] = test: Antibacterial activity against Bacillus subtilis at 100 ug/ml after 18 hrs by cup plate method; format: functional; conditions: read-out: DIZ; procedure, shortened: as §1
Aspergillus niger [16] = test: Antifungal activity against Aspergillus niger at 25 ug/ml after 48 hrs by cup plate method; format: functional, organism-based; procedure, shortened: as §2
Bacillus subtilis [17] = test: Antibacterial activity against Bacillus subtilis at 10 ug/ml after 18 hrs by cup plate method; format: functional; procedure, shortened: as §1
Aspergillus sp. [18] = test: Antifungal activity against Aspergillus sp. at 25 ug/ml after 48 hrs by cup plate method; format: functional; procedure, shortened: as §2
Bacillus subtilis [19] = test: Antibacterial activity against Bacillus subtilis at 25 ug/ml after 18 hrs by cup plate method; format: functional; conditions: read-out: DIZ; procedure, shortened: as §1
Aspergillus sp. [20] = test: Antifungal activity against Aspergillus sp. at 100 ug/ml after 48 hrs by cup plate method; format: functional; procedure, shortened: as §2
Aspergillus niger [21] = test: Antifungal activity against Aspergillus niger at 75 ug/ml after 48 hrs by cup plate method; format: functional; procedure, shortened: as §2
Pseudomonas aeruginosa [22] = test: Antibacterial activity against Pseudomonas aeruginosa at 75 ug/ml after 18 hrs by cup plate method; format: functional; conditions: read-out: DIZ; procedure, shortened: as §1
Klebsiella pneumoniae [23] = test: Antibacterial activity against Klebsiella pneumoniae at 25 ug/ml after 18 hrs by cup plate method; format: functional; conditions: read-out: DIZ; procedure, shortened: as §1
Aspergillus niger [24] = test: Antifungal activity against Aspergillus niger at 50 ug/ml after 48 hrs by cup plate method; format: functional, organism-based; procedure, shortened: as §2
Staphylococcus aureus [25] = test: Antibacterial activity against Staphylococcus aureus at 50 ug/ml after 18 hrs by cup plate method; format: functional; conditions: read-out: DIZ; procedure, shortened: as §1
Klebsiella pneumoniae [26] = test: Antibacterial activity against Klebsiella pneumoniae at 10 ug/ml after 18 hrs by cup plate method; format: functional; conditions: read-out: DIZ; procedure, shortened: as §1
Aspergillus niger [27] = test: Antifungal activity against Aspergillus niger at 100 ug/ml after 48 hrs by cup plate method; format: functional; procedure, shortened: as §2
Candida albicans [28] = test: Antifungal activity against Candida albicans MTCC 227 at 25 ug/ml after 48 hrs by cup plate method; format: functional
Procedure, shortened: (§3)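 Agar well (cup plate) diffusion on potato dextrose agar 39 g/L. Compounds dissolved in DMSO and loaded into 6 mm wells. Incubated at 28 ± 2 °C for 48 h. Inhibition zone diameter measured to the nearest millimetre, three replicates per treatment. DMSO solvent as negative control, amphotericin B as positive control.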

[29] = tested on: Staphylococcus epidermidis; test: Antibacterial activity against Staphylococcus epidermidis at 75 ug/ml after 18 hrs by cup plate method; format: functional; conditions: read-out: DIZ; procedure, shortened: as §1
Klebsiella pneumoniae [30] = test: Antibacterial activity against Klebsiella pneumoniae at 50 ug/ml after 18 hrs by cup plate method; format: functional; conditions: read-out: DIZ; procedure, shortened: as §1
Staphylococcus aureus [31] = test: Antibacterial activity against Staphylococcus aureus at 10 ug/ml after 18 hrs by cup plate method; format: functional; conditions: read-out: DIZ; procedure, shortened: as §1
Candida albicans [32] = test: Antifungal activity against Candida albicans MTCC 227 at 75 ug/ml after 48 hrs by cup plate method; format: functional; procedure, shortened: as §3
Escherichia coli [33] = test: Antibacterial activity against Escherichia coli at 25 ug/ml after 18 hrs by cup plate method; format: functional; conditions: read-out: DIZ; procedure, shortened: as §1
Staphylococcus aureus [34] = test: Antibacterial activity against Staphylococcus aureus at 25 ug/ml after 18 hrs by cup plate method; format: functional; conditions: read-out: DIZ; procedure, shortened: as §1
Pseudomonas aeruginosa [35] = test: Antibacterial activity against Pseudomonas aeruginosa at 10 ug/ml after 18 hrs by cup plate method; format: functional; procedure, shortened: as §1
Pseudomonas aeruginosa [36] = test: Antibacterial activity against Pseudomonas aeruginosa at 25 ug/ml after 18 hrs by cup plate method; format: functional; conditions: read-out: DIZ; procedure, shortened: as §1
Klebsiella pneumoniae [37] = test: Antibacterial activity against Klebsiella pneumoniae at 75 ug/ml after 18 hrs by cup plate method; format: functional; conditions: read-out: DIZ; procedure, shortened: as §1
Aspergillus sp. [38] = test: Antifungal activity against Aspergillus sp. at 75 ug/ml after 48 hrs by cup plate method; format: functional; procedure, shortened: as §2
Escherichia coli [39] = test: Antibacterial activity against Escherichia coli at 50 ug/ml after 18 hrs by cup plate method; format: functional; conditions: read-out: DIZ; procedure, shortened: as §1
Bacillus subtilis [40] = test: Antibacterial activity against Bacillus subtilis at 50 ug/ml after 18 hrs by cup plate method; format: functional; conditions: read-out: DIZ; procedure, shortened: as §1
[41] = tested on: Staphylococcus epidermidis; test: Antibacterial activity against Staphylococcus epidermidis at 100 ug/ml after 18 hrs by cup plate method; format: functional; conditions: read-out: DIZ; procedure, shortened: as §1
Staphylococcus aureus [42] = test: Antibacterial activity against Staphylococcus aureus at 100 ug/ml after 18 hrs by cup plate method; format: functional; conditions: read-out: DIZ; procedure, shortened: as §1
Aspergillus sp. [43] = test: Antifungal activity against Aspergillus sp. at 50 ug/ml after 48 hrs by cup plate method; format: functional; procedure, shortened: as §2
Pseudomonas aeruginosa [44] = test: Antibacterial activity against Pseudomonas aeruginosa at 100 ug/ml after 18 hrs by cup plate method; format: functional; conditions: read-out: DIZ; procedure, shortened: as §1
Candida albicans [45] = test: Antifungal activity against Candida albicans MTCC 227 at 50 ug/ml after 48 hrs by cup plate method; format: functional; procedure, shortened: as §3
[46] = tested on: Staphylococcus epidermidis; test: Antibacterial activity against Staphylococcus epidermidis at 25 ug/ml after 18 hrs by cup plate method; format: functional; conditions: read-out: DIZ; procedure, shortened: as §1
Escherichia coli [47] = test: Antibacterial activity against Escherichia coli at 75 ug/ml after 18 hrs by cup plate method; format: functional; conditions: read-out: DIZ; procedure, shortened: as §1
[48] = tested on: Staphylococcus epidermidis; test: Antibacterial activity against Staphylococcus epidermidis at 10 ug/ml after 18 hrs by cup plate method; format: functional; conditions: read-out: DIZ; procedure, shortened: as §1
[49] = tested on: Staphylococcus epidermidis; test: Antibacterial activity against Staphylococcus epidermidis at 50 ug/ml after 18 hrs by cup plate method; format: functional; conditions: read-out: DIZ; procedure, shortened: as §1
Bacillus subtilis [50] = test: Antibacterial activity against Bacillus subtilis at 75 ug/ml after 18 hrs by cup plate method; format: functional; conditions: read-out: DIZ; procedure, shortened: as §1
Klebsiella pneumoniae [51] = test: Antibacterial activity against Klebsiella pneumoniae at 100 ug/ml after 18 hrs by cup plate method; format: functional; conditions: read-out: DIZ; procedure, shortened: as §1
Escherichia coli [52] = test: Antibacterial activity against Escherichia coli at 100 ug/ml after 18 hrs by cup plate method; format: functional; conditions: read-out: DIZ; procedure, shortened: as §1

C[C@@H]1[C@H](O)[C@@H](C)/C=C/C=C/C=C/C=C/C=C/C=C/C=C/[C@H](O[C@@H]2O[C@H](C)[C@@H](O)[C@H](N)[C@@H]2O)C[C@@H]2O[C@](O)(C[C@@H](O)C[C@@H](O)[C@H](O)CC[C@@H](O)C[C@@H](O)CC(=O)O[C@H]1C)C[C@H](O)[C@H]2C(=O)O [AMPHOTERICIN B]
diameter of the inhibition zone (DIZ) (Pseudomonas aeruginosa [1]): inactive
inhibition zone (IZ) (Aspergillus niger [2]): 23 mm
diameter of the inhibition zone (DIZ) (Staphylococcus aureus [3]): inactive
diameter of the inhibition zone (DIZ) (Escherichia coli [4]): inactive
inhibition zone (IZ) (Aspergillus sp. [5]): 14 mm
diameter of the inhibition zone (DIZ) (Klebsiella pneumoniae [6]): inactive
diameter of the inhibition zone (DIZ) [7]: inactive
diameter of the inhibition zone (DIZ) (Bacillus subtilis [8]): inactive
inhibition zone (IZ) (Candida albicans [9]): 14 mm

CCN1C(N2CCN(Cc3ccc([N+](=O)[O-])o3)CC2)=NS(=O)(=O)c2ccccc21
zone of inhibition at 75 µg/mL (Staphylococcus aureus [10]): 21 mm
zone of inhibition at 10 µg/mL (Escherichia coli [11]): 12 mm
MIC [12]: 2.81 µg/mL (≈ 6.7 µM)
zone of inhibition at 100 µg/mL (Candida albicans [13]): 10 mm
zone of inhibition at 50 µg/mL (Pseudomonas aeruginosa [14]): 10 mm
zone of inhibition at 100 µg/mL (Bacillus subtilis [15]): 23 mm
inhibition zone (IZ) (Aspergillus niger [16]): inactive
diameter of the inhibition zone (DIZ) (Bacillus subtilis [17]): inactive
inhibition zone (IZ) (Aspergillus sp. [18]): inactive
zone of inhibition at 25 µg/mL (Bacillus subtilis [19]): 11 mm
inhibition zone (IZ) (Aspergillus sp. [20]): inactive
inhibition zone (IZ) (Aspergillus niger [21]): inactive
zone of inhibition at 75 µg/mL (Pseudomonas aeruginosa [22]): 22 mm
zone of inhibition at 25 µg/mL (Klebsiella pneumoniae [23]): 15 mm
inhibition zone (IZ) (Aspergillus niger [24]): inactive
zone of inhibition at 50 µg/mL (Staphylococcus aureus [25]): 16 mm
zone of inhibition at 10 µg/mL (Klebsiella pneumoniae [26]): 10 mm
inhibition zone (IZ) (Aspergillus niger [27]): inactive
inhibition zone (IZ) (Candida albicans [28]): inactive
zone of inhibition at 75 µg/mL [29]: 15 mm
zone of inhibition at 50 µg/mL (Klebsiella pneumoniae [30]): 11 mm
zone of inhibition at 10 µg/mL (Staphylococcus aureus [31]): 13 mm
inhibition zone (IZ) (Candida albicans [32]): inactive
zone of inhibition at 25 µg/mL (Escherichia coli [33]): 20 mm
zone of inhibition at 25 µg/mL (Staphylococcus aureus [34]): 16 mm
diameter of the inhibition zone (DIZ) (Pseudomonas aeruginosa [35]): inactive
zone of inhibition at 25 µg/mL (Pseudomonas aeruginosa [36]): 16 mm
zone of inhibition at 75 µg/mL (Klebsiella pneumoniae [37]): 20 mm
inhibition zone (IZ) (Aspergillus sp. [38]): inactive
zone of inhibition at 50 µg/mL (Escherichia coli [39]): 16 mm
zone of inhibition at 50 µg/mL (Bacillus subtilis [40]): 17 mm
zone of inhibition at 100 µg/mL [41]: 24 mm
zone of inhibition at 100 µg/mL (Staphylococcus aureus [42]): 10 mm
inhibition zone (IZ) (Aspergillus sp. [43]): inactive
zone of inhibition at 100 µg/mL (Pseudomonas aeruginosa [44]): 16 mm
inhibition zone (IZ) (Candida albicans [45]): inactive
zone of inhibition at 25 µg/mL [46]: 12 mm
zone of inhibition at 75 µg/mL (Escherichia coli [47]): 29 mm
zone of inhibition at 10 µg/mL [48]: 9 mm
zone of inhibition at 50 µg/mL [49]: 12 mm
zone of inhibition at 75 µg/mL (Bacillus subtilis [50]): 19 mm
zone of inhibition at 100 µg/mL (Klebsiella pneumoniae [51]): 19 mm
zone of inhibition at 100 µg/mL (Escherichia coli [52]): 30 mm
